In brackets after ≈: the same amount, converted by molar mass. Activity calls are given as the source filed them. The calls are words filed in the database; no cut-off is given here.
Key:
Assay type in all cases: functional
Candida albicans [1] = test: Antimicrobial activity against Candida albicans 3471 at 128 ug/disc at 37 degC after 24 to 72 hrs by agar-well diffusion assay; conditions: for zone of inhibition at 128 µg/disc: read-out: DIZ
How it was run: (§1)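 Potato dextrose agar base plates overlaid with seeded agar cooled to 40 °C and inoculated with spores from 10-day cultures, final 1 × 10⁶ spores/mL. Compounds dissolved in DMSO at 128 µg/mL and applied on 6 mm filter-paper discs placed on chilled seeded medium. Nystatin positive control, DMSO negative control. Incubation 24–72 h at 37 °C. Inhibition zone diameter read by vernier caliper.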

Aspergillus niger [2] = test: Antimicrobial activity against Aspergillus niger 545 at 35 degC after 48 hrs by CLSI method based antimicrobial assay
How it was run: (§2)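 Broth microdilution following CLSI guidelines over 256 to 1 µg/mL. MIC90 is the lowest concentration completely inhibiting growth. For MFC, 0.1 mL from each tube spread on agar and CFU counted after 48 h at 35 °C; MFC is lowest concentration killing 99.9% of inoculum. MFC/MIC ratio calculated: […], ≤4 as fungicidal.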

Bacillus subtilis [3] = test: Antimicrobial activity against Bacillus subtilis 2250 at 128 ug/disc at 35 degC after 24 hrs by agar-well diffusion assay; conditions: for zone of inhibition at 128 µg/disc: Bacillus subtilis, 2250, 24 h, read-out: DIZ
How it was run: (§3)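 Agar-well diffusion: 24 h bacterial cultures adjusted to 0.5 McFarland (1.5 × 10⁸ CFU/mL) and mixed into molten Mueller-Hinton agar before pouring. 6 mm wells punched and each filled with 50 µL of compound stock or control. Plates incubated 35 °C for 24 h. Zone of growth inhibition diameter measured with vernier caliper.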

Staphylococcus aureus [4] = test: Antimicrobial activity against Staphylococcus aureus 2079 at 128 ug/disc at 35 degC after 24 hrs by agar-well diffusion assay; conditions: for zone of inhibition at 128 µg/disc: Staphylococcus aureus, 2079, 24 h, read-out: DIZ; how it was run: as §3
Pseudomonas aeruginosa [5] = test: Antimicrobial activity against Pseudomonas aeruginosa 2036 at 128 ug/disc at 35 degC after 24 hrs by agar-well diffusion assay; conditions: for zone of inhibition at 128 µg/disc: Pseudomonas aeruginosa, 2036, 24 h, read-out: DIZ; how it was run: as §3
Staphylococcus aureus [6] = test: Antimicrobial activity against Staphylococcus aureus 2079 at 35 degC after 18 to 24 hrs by NCCLS method based antimicrobial assay; conditions: for MBC: read-out: MBC99.9
Pseudomonas aeruginosa [7] = test: Antimicrobial activity against Pseudomonas aeruginosa 2036 at 35 degC after 18 to 24 hrs by NCCLS method based antimicrobial assay; conditions: for MBC: read-out: MBC99.9
Escherichia coli [8] = test: Antimicrobial activity against Escherichia coli 2109 at 35 degC after 18 to 24 hrs by NCCLS method based antimicrobial assay; conditions: for MBC: read-out: MBC99.9
Bacillus subtilis [9] = test: Antimicrobial activity against Bacillus subtilis 2250 at 35 degC after 18 to 24 hrs by NCCLS method based antimicrobial assay; conditions: for MBC: read-out: MBC99.9
Aspergillus niger [10] = test: Antimicrobial activity against Aspergillus niger 545 at 128 ug/disc at 37 degC after 24 to 72 hrs by agar-well diffusion assay; conditions: in the assay text read “disc diffusion assay” for “agar-well diffusion assay”; how it was run: as §1
Candida albicans [11] = test: Antimicrobial activity against Candida albicans 3471 at 35 degC after 48 hrs by CLSI method based antimicrobial assay; conditions: for MFC: read-out: MFC99.9; how it was run: as §2
Escherichia coli [12] = test: Antimicrobial activity against Escherichia coli 2109 at 128 ug/disc at 35 degC after 24 hrs by agar-well diffusion assay; conditions: for zone of inhibition at 128 µg/disc: Escherichia coli, 2109, 24 h, read-out: DIZ; how it was run: as §3
Candida albicans [13] = test: Ratio of MFC99.9 to MIC90 for Candida albicans 3471 at 35 degC after 48 hrs by CLSI method based antimicrobial assay; how it was run: as §2

SMILES | diameter of the inhibition zone (DIZ) (Candida albicans [1]) | MFC99.9 (Aspergillus niger [2]) | MIC (Aspergillus niger [2]) | diameter of the inhibition zone (DIZ) (Bacillus subtilis [3]) | diameter of the inhibition zone (DIZ) (Staphylococcus aureus [4]) | zone of inhibition at 128 µg/disc (Pseudomonas aeruginosa [5]) | MBC99.9 (Staphylococcus aureus [6]) | MIC (Staphylococcus aureus [6]) | MIC (Pseudomonas aeruginosa [7]) | MBC (Pseudomonas aeruginosa [7]) | MIC (Escherichia coli [8]) | MBC (Escherichia coli [8]) | MBC99.9 (Bacillus subtilis [9]) | MIC (Bacillus subtilis [9]) | diameter of the inhibition zone (DIZ) (Aspergillus niger [10]) | MFC99.9 (Candida albicans [11]) | MIC (Candida albicans [11]) | diameter of the inhibition zone (DIZ) (Pseudomonas aeruginosa [5]) | MBC99.9 (Pseudomonas aeruginosa [7]) | MBC99.9 (Escherichia coli [8]) | further results
O=[N+]([O-])c1ccc(/C(Cn2nnc3ccccc32)=N\Nc2nc(-c3ccc(Cl)cc3)cs2)cc1 | inactive | inactive | inactive | inactive | inactive | 16.7 mm | inactive | inactive | 64 µg/mL (≈ 131 µM) | 128 µg/mL (≈ 261 µM) | 64 µg/mL (≈ 131 µM) | 128 µg/mL (≈ 261 µM) | inactive | inactive | inactive | inactive | inactive | – | – | – | zone of inhibition at 128 µg/disc (Escherichia coli [12]): 18.7 mm
FC(F)(F)c1cc(/C(Cn2nnc3ccccc32)=N\Nc2nc(-c3cc(C(F)(F)F)cc(C(F)(F)F)c3)cs2)cc(C(F)(F)F)c1 | – | inactive | inactive | inactive | inactive | – | inactive | inactive | inactive | – | 128 µg/mL (≈ 188 µM) | 256 µg/mL (≈ 375 µM) | inactive | inactive | inactive | – | – | inactive | inactive | – | zone of inhibition at 128 µg/disc (Candida albicans [1]): 11.7 mm; Ratio (Candida albicans [13]): 2; MIC (Candida albicans [11]; Candida albicans, 3471, 48 h): 128 µg/mL (≈ 188 µM); MFC (Candida albicans [11]; Candida albicans, 3471, 48 h): 256 µg/mL (≈ 375 µM); zone of inhibition at 128 µg/disc (Escherichia coli [12]): 16.4 mm
Brc1ccc(/C(Cn2nnc3ccccc32)=N\Nc2nc(-c3ccc(Br)cc3)cs2)cc1 | – | inactive | inactive | – | – | – | – | 32 µg/mL (≈ 56.3 µM) | inactive | – | inactive | – | – | 128 µg/mL (≈ 225 µM) | inactive | – | – | inactive | inactive | inactive | zone of inhibition at 128 µg/disc (Candida albicans [1]): 18.1 mm; Ratio (Candida albicans [13]): 2; zone of inhibition at 128 µg/disc (Bacillus subtilis [3]): 17.2 mm; zone of inhibition at 128 µg/disc (Staphylococcus aureus [4]): 23.4 mm; MBC (Staphylococcus aureus [6]): 64 µg/mL (≈ 113 µM); MBC (Bacillus subtilis [9]): 256 µg/mL (≈ 450 µM); MIC (Candida albicans [11]; Candida albicans, 3471, 48 h): 32 µg/mL (≈ 56.3 µM); MFC (Candida albicans [11]; Candida albicans, 3471, 48 h): 64 µg/mL (≈ 113 µM); diameter of the inhibition zone (DIZ) (Escherichia coli [12]): inactive
O=C(N[C@H](CO)[C@H](O)c1ccc([N+](=O)[O-])cc1)C(Cl)Cl [CHLORAMPHENICOL] | – | – | – | – | – | 23.9 mm | – | – | – | 32 µg/mL (≈ 99 µM) | – | 32 µg/mL (≈ 99 µM) | – | – | – | – | – | – | – | – | zone of inhibition at 128 µg/disc (Bacillus subtilis [3]): 29.2 mm; zone of inhibition at 128 µg/disc (Staphylococcus aureus [4]): 31.4 mm; MBC (Staphylococcus aureus [6]): 32 µg/mL (≈ 99 µM); MBC (Bacillus subtilis [9]): 32 µg/mL (≈ 99 µM); zone of inhibition at 128 µg/disc (Escherichia coli [12]): 27.6 mm
O=[N+]([O-])c1ccc(/C(Cn2nnc3ccccc32)=N\Nc2nc(-c3ccc(Br)cc3)cs2)cc1 | – | inactive | inactive | – | – | – | – | 64 µg/mL (≈ 120 µM) | inactive | – | inactive | – | – | 128 µg/mL (≈ 240 µM) | inactive | – | – | inactive | inactive | inactive | zone of inhibition at 128 µg/disc (Candida albicans [1]): 17.3 mm; Ratio (Candida albicans [13]): 2; zone of inhibition at 128 µg/disc (Bacillus subtilis [3]): 15.3 mm; zone of inhibition at 128 µg/disc (Staphylococcus aureus [4]): 22.6 mm; MBC (Staphylococcus aureus [6]): 128 µg/mL (≈ 240 µM); MBC (Bacillus subtilis [9]): 256 µg/mL (≈ 479 µM); MIC (Candida albicans [11]; Candida albicans, 3471, 48 h): 32 µg/mL (≈ 59.9 µM); MFC (Candida albicans [11]; Candida albicans, 3471, 48 h): 64 µg/mL (≈ 120 µM)
FC(F)(F)c1cc(/C(Cn2nnc3ccccc32)=N\Nc2nc(-c3ccc(Br)cc3)cs2)cc(C(F)(F)F)c1 | inactive | inactive | inactive | inactive | inactive | 15.6 mm | inactive | inactive | 64 µg/mL (≈ 102 µM) | 128 µg/mL (≈ 205 µM) | inactive | – | inactive | inactive | inactive | inactive | inactive | – | – | inactive | –
FC(F)(F)c1cc(-c2csc(N/N=C(/Cn3nnc4ccccc43)c3ccc(Br)cc3)n2)cc(C(F)(F)F)c1 | inactive | inactive | inactive | – | – | – | – | 64 µg/mL (≈ 102 µM) | inactive | – | inactive | – | – | 64 µg/mL (≈ 102 µM) | inactive | inactive | inactive | inactive | inactive | inactive | zone of inhibition at 128 µg/disc (Bacillus subtilis [3]): 20.3 mm; zone of inhibition at 128 µg/disc (Staphylococcus aureus [4]): 22.1 mm; MBC (Staphylococcus aureus [6]): 64 µg/mL (≈ 102 µM); MBC (Bacillus subtilis [9]): 128 µg/mL (≈ 205 µM); diameter of the inhibition zone (DIZ) (Escherichia coli [12]): inactive
O=[N+]([O-])c1ccc(-c2csc(N/N=C(/Cn3nnc4ccccc43)c3cc(C(F)(F)F)cc(C(F)(F)F)c3)n2)cc1 | inactive | inactive | inactive | inactive | inactive | – | inactive | inactive | inactive | – | 128 µg/mL (≈ 216 µM) | 256 µg/mL (≈ 433 µM) | inactive | inactive | inactive | inactive | inactive | inactive | inactive | – | zone of inhibition at 128 µg/disc (Escherichia coli [12]): 13.1 mm
O=[N+]([O-])c1ccc(-c2csc(N/N=C(/Cn3nnc4ccccc43)c3ccc(Br)cc3)n2)cc1 | inactive | inactive | inactive | inactive | inactive | 13.2 mm | inactive | inactive | 128 µg/mL (≈ 240 µM) | 256 µg/mL (≈ 479 µM) | inactive | – | inactive | inactive | inactive | inactive | inactive | – | – | inactive | diameter of the inhibition zone (DIZ) (Escherichia coli [12]): inactive
